Test results: BindingDB's records for PubMed 35700596 (2022)
pIC50: −log10 of the molar value.

molecular target: T1, Nuclear factor of activated T-cells, cytoplasmic 1 (Homo sapiens, UniProt O95644); test: Inhibition of NFATC activity in HEK293T cells preincubated for 2 hrs followed by ionomycin/phorbol 12-myristate 13-acetate stimulation and measured after 4 hrs by luciferase reporter assay
T1 sequence (O95644 whole entry): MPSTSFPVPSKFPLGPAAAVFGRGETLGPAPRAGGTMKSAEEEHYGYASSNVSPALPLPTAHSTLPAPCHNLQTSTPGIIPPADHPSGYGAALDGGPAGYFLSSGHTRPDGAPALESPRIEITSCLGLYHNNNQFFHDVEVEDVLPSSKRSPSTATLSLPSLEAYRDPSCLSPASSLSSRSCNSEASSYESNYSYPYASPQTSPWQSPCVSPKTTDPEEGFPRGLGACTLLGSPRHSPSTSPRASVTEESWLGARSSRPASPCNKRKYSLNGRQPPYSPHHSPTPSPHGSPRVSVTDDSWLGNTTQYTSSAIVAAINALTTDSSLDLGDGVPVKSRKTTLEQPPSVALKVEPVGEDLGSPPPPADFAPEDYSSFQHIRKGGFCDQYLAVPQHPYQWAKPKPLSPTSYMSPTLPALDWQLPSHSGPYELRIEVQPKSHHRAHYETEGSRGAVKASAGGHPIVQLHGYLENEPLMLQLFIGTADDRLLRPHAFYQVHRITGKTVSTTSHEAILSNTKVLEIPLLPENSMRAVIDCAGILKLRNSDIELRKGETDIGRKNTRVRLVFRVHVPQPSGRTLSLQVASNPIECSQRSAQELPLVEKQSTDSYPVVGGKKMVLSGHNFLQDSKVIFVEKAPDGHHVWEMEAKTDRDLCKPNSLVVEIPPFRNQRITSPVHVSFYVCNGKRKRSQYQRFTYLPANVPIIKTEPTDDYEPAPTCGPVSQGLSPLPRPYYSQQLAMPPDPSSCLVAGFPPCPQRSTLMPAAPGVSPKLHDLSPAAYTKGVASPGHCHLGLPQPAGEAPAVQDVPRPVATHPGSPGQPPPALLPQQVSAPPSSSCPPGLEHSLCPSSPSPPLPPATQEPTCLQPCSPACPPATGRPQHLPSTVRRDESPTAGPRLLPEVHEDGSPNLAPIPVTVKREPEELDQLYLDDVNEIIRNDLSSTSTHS
In short: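 HEK 293T cells (7.5 × 10⁴/well) co-transfected by CaCl₂ method with 100 ng 3xNFAT-luc and 1 ng pRLnull as transfection control. At 24 h, compound added for 2 h, then stimulated with 1 µM ionomycin, PMA and CaCl₂ for 4 h (20 ng/ml PMA and 2 mM CaCl₂ per figure legend). Luciferase read from crude extracts, relative to stimulated no-compound control (100%). Single doses 50 and 5 μM; dose-response 0.1–50 μM. IC50 by nonlinear regression; 3 experiments in triplicate.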

Compared with `Cc1ccc(C(=O)NCC(=O)Nc2cc(S(=O)(=O)Nc3ccc(Cl)cc3)ccc2Cl)s1`, `CS(=O)(=O)NCc1cccc(NC(=O)c2csc3ccccc23)c1` is 0.62 log units lower in pIC50: 5.35 for the first, 4.73 for the second. The first is the more potent here.

In the case of `CS(=O)(=O)NCc1cccc(NC(=O)c2ccc3[nH]ccc3c2)c1`, the pIC50 was 4.94.
